Consider 4 compounds from ChEMBL document CHEMBL2346617, “Euryspongins A-C, three new unique sesquiterpenes from a marine sponge Euryspongia sp” (Bioorg Med Chem Lett, 2013).

The structures appear in SMILES notation. pIC50: −log10 of the molar value. The source made the active and inactive calls. No cut-off for these calls is given here.

What is called pIC50 is −log10 of the IC50, conventionally taken in molar units. A lower pIC50 goes with a high IC50.

Assay [1] concerns HCT-15. Nature of the assay: Antiproliferative activity against human HCT15 cells at 45 uM. The assay is classed as functional, cell-based. The method, boiled down:
(§1)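 Proliferation of human cancer cell lines HCT-15 (colon) and Jurkat (T-cell lymphoma) was tested at a single concentration of 45 μM per compound.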

For assay [2], the system named is Jurkat. Nature of the assay: Antiproliferative activity against human Jurkat cells at 45 uM. In kind it is functional, cell-based. A digest of the protocol:
as §1

Assay [3] addresses T1, Tyrosine-protein phosphatase non-receptor type 1 (Homo sapiens) (UniProt P18031).
T1 sequence (whole entry): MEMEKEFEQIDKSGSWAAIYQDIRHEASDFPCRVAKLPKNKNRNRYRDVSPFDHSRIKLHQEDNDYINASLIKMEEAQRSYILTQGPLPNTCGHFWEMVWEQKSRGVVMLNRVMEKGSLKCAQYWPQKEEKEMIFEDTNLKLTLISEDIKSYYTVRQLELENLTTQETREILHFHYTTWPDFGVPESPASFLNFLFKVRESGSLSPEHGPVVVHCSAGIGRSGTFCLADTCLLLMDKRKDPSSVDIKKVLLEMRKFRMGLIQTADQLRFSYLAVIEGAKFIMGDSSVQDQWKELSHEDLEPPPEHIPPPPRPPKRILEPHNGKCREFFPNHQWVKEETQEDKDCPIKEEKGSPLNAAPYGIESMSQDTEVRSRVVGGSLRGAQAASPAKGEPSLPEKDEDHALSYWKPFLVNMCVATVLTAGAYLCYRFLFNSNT
Nature of the assay: Inhibition of PTP1B (unknown origin) at 35 to 40 uM.

Assay [4] has as its target T2, Tyrosine-protein phosphatase non-receptor type 1 (Homo sapiens, UniProt P18031).
T2 sequence (P18031 whole entry): T1 sequence (whole entry)
Nature of the assay: Inhibition of PTP1B (unknown origin).

For `CC1=C[C@@H]2CC(C)(C)[C@H]1C[C@H](O)C1=CC(=O)O[C@@H]12` (relative stereo), the inhibition entry in assay [1], in assay [2] and in assay [3] was “inactive” throughout.
Take `CO[C@]12OC(=O)C=C1[C@@H](O)C[C@H]1C(C)=C[C@@H]2CC1(C)C` (relative stereo): the inhibition result in assay [1], in assay [2] and in assay [3] was “inactive” each time.
For the compound `CC1=C[C@@H]2CC(C)(C)[C@H]1C[C@H](O)c1ccoc12` (relative stereo), the inhibition entry in assay [1], in assay [2] and in assay [3] was “inactive” each time.
For the compound `CC1=C[C@@H]2CC(C)(C)[C@H]1/C=C\c1ccoc12` (relative stereo) [REL-DEHYDROEURYSPONGIN A], the inhibition result in assay [1] and in assay [2] was “inactive” in each case. This compound also had a pIC50 in assay [4] of 5.44.
